Laboratory results reported in ChEMBL document CHEMBL2021876, “New pyridobenzoxazepine derivatives derived from 5-(4-methylpiperazin-1-yl)-8-chloro-pyrido[2,3-b][1,5]benzoxazepine (JL13): chemical synthesis and pharmacological evaluation” (J Med Chem, 2012).

Tests used:
[1] = test system: Caudate-putamen; test: In vivo displacement of [3H]Ketanserin from 5HT2A receptor in Sprague-Dawley rat lateral part of caudate putamen at 13.75 mg/kg, ip qd for 28 days by autoradiography relative to control; format: functional; conditions: route intraperitoneal
Method in brief: (§1)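 Rats (male Sprague-Dawley, N = 8/group) given daily ip injections for 28 days versus vehicle. Brain sections preincubated 1 h RT in 50 mM Tris-HCl pH 7.7, then 1 h RT with 3.0 nM [3H]ketanserin plus 1 μM prazosin and 100 nM tetrabenazine. Nonspecific: 1 μM methysergide. Washes 2 × 30 min ice-cold. Readout fmol/mg tissue as % of control, mean ± SEM.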

[2] = molecular target: T1, Serotonin 1a (5-HT1a) receptor/Adrenergic receptor alpha-1 (Rattus norvegicus) (UniProt P15823+P23944+P43140+P19327); test: In vivo displacement of [3H]8-OH-DPAT from 5HT1A receptor in Sprague-Dawley rat nucleus accumbens at 13.75 mg/kg, ip qd for 28 days by autoradiography relative to control; format: functional, organism-based; parameters: dose 13.75 mg/kg
Method in brief: (§2)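 Male Sprague-Dawley rats (200−225 g, N = 8/group) dosed ip once daily for 28 days, vehicle controls, decapitated; 10 μm frozen coronal sections. Preincubation 1 h RT in 50 mM Tris-HCl pH 7.6, 0.1% ascorbic acid, 4 mM CaCl2, 10 μM pargyline; then 1 h RT with 2.0 nM [3H]8-OH-DPAT. Nonspecific: 1 μM 5-HT. Saturating conditions; binding in fmol/mg tissue, % of control, mean ± SEM.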

[3] = test system: Caudate-putamen; test: In vivo displacement of [3H]Ketanserin from 5HT2A receptor in Sprague-Dawley rat medial part of caudate putamen at 13.75 mg/kg, ip qd for 28 days by autoradiography relative to control; format: functional; conditions: route intraperitoneal; method in brief: as §1
[4] = molecular target: D(2) dopamine receptor (Rattus norvegicus) (UniProt P61169); test: In vivo displacement of [3H]Nemonapride from dopamine D2 receptor in Sprague-Dawley rat dorsolateral frontal cortex at 13.75 mg/kg, ip qd for 28 days by autoradiography relative to control; format: functional, organism-based; parameters: dose 13.75 mg/kg
D(2) dopamine receptor (Rattus norvegicus), sequence (P61169 whole entry): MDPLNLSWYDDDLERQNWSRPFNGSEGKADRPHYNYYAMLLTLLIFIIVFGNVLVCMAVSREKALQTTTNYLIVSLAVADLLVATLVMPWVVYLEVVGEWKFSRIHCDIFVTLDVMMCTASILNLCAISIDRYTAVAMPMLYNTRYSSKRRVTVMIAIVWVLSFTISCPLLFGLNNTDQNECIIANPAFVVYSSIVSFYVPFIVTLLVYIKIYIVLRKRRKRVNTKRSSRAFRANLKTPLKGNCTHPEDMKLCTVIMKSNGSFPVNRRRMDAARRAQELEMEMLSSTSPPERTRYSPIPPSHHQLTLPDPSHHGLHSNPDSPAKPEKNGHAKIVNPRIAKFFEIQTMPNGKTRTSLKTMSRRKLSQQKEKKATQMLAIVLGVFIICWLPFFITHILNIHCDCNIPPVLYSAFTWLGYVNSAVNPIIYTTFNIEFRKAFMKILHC
Method in brief: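 Male Sprague-Dawley rats, N = 8/group, daily ip dosing for 28 days with vehicle controls; cryostat sections (10 μm) preincubated 1 h RT. Incubation 1 h RT in 50 mM Tris-HCl pH 7.4, 120 mM NaCl, 5 mM KCl, 2 mM CaCl2, 1 mM MgCl2 with 1 nM [3H]nemonapride, 0.5 μM DTG, 0.1 μM pindolol. Nonspecific: 10 μM S(−)-sulpiride. Values fmol/mg tissue, % of control.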

[5] = test system: Caudate-putamen; test: In vivo displacement of [3H]Nemonapride from dopamine D4 receptor in Sprague-Dawley rat lateral part of caudate putamen at 13.75 mg/kg, ip qd for 28 days by autoradiography relative to control; format: functional; conditions: route intraperitoneal
[6] = In vivo displacement of [3H]SCH-23390 from dopamine D1 receptor in Sprague-Dawley rat dorsolateral frontal cortex at 13.75 mg/kg, ip qd for 28 days by autoradiography relative to control; format: functional; conditions: route intraperitoneal
Method in brief: (§3)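 Forebrain sections from male Sprague-Dawley rats (N = 8/group) after 28 days of daily ip injections versus vehicle. Incubation 1 h RT in 50 mM Tris-HCl pH 7.4, 120 mM NaCl, 5 mM KCl, 2 mM CaCl2, 1 mM MgCl2 with 1 nM [3H]SCH-23390 and 100 nM ketanserin. Nonspecific: 1 μM cis-flupenthixol. Saturating conditions; fmol/mg tissue, % of control.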

[7] = molecular target: T2, 5-hydroxytryptamine receptor 1A (Homo sapiens, UniProt P08908); test: Displacement of [3H]8-OH-DPAT from human recombinant 5HT1A receptor expressed in CHO cells after 60 mins by liquid scintillation counting; format: cell-based
T2 sequence (P08908 whole entry): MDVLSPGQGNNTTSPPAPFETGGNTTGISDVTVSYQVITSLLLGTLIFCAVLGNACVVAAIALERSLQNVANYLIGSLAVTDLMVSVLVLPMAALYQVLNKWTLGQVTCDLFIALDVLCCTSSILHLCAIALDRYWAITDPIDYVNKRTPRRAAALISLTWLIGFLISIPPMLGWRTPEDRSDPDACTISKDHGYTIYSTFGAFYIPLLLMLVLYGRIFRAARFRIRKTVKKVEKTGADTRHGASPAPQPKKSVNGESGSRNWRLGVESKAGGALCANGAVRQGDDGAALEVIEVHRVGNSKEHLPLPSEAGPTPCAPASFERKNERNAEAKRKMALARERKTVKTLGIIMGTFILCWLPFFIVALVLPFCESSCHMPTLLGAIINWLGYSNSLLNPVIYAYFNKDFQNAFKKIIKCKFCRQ

[8] = test system: Caudate-putamen; test: In vivo displacement of [3H]Nemonapride from dopamine D4 receptor in Sprague-Dawley rat medial part of caudate putamen at 13.75 mg/kg, ip qd for 28 days by autoradiography relative to control; format: functional; conditions: route intraperitoneal
[9] = test system: Hippocampus; test: In vivo displacement of [3H]8-OH-DPAT from 5HT1A receptor in Sprague-Dawley rat hippocampus CA3 region at 13.75 mg/kg, ip qd for 28 days by autoradiography relative to control; format: functional; conditions: route intraperitoneal; method in brief: as §2
[10] = test system: Hippocampus; test: In vivo displacement of [3H]Ketanserin from 5HT2A receptor in Sprague-Dawley rat hippocampus CA3 region at 13.75 mg/kg, ip qd for 28 days by autoradiography relative to control; format: functional; conditions: route intraperitoneal; method in brief: as §1
[11] = test system: Caudate-putamen; test: In vivo displacement of [3H]SCH-23390 from dopamine D1 receptor in Sprague-Dawley rat medial part of caudate putamen at 13.75 mg/kg, ip qd for 28 days by autoradiography relative to control; format: functional; conditions: route intraperitoneal; method in brief: as §3
[12] = In vivo displacement of [3H]SCH-23390 from dopamine D1 receptor in Sprague-Dawley rat entorhinal cortex at 13.75 mg/kg, ip qd for 28 days by autoradiography relative to control; format: functional; conditions: route intraperitoneal; method in brief: as §3
[13] = In vivo displacement of [3H]Ketanserin from 5HT2A receptor in Sprague-Dawley rat nucleus accumbens at 13.75 mg/kg, ip qd for 28 days by autoradiography relative to control; format: functional; conditions: route intraperitoneal; method in brief: as §1
[14] = Lipophilicity, log K of the compound in IAM-PC-DD2 HPLC column by UV method; format: physicochemical; conditions: artificial membrane
[15] = In vivo displacement of [3H]SCH-23390 from dopamine D1 receptor in Sprague-Dawley rat medial-prefrontal cortex at 13.75 mg/kg, ip qd for 28 days by autoradiography relative to control; format: functional; conditions: route intraperitoneal; method in brief: as §3
[16] = test system: Hippocampus; test: In vivo displacement of [3H]8-OH-DPAT from 5HT1A receptor in Sprague-Dawley rat hippocampus CA1 region at 13.75 mg/kg, ip qd for 28 days by autoradiography relative to control; format: functional; conditions: route intraperitoneal; method in brief: as §2
[17] = molecular target: T1, Serotonin 1a (5-HT1a) receptor/Adrenergic receptor alpha-1 (Rattus norvegicus); test: In vivo displacement of [3H]8-OH-DPAT from 5HT1A receptor in Sprague-Dawley rat dorsolateral frontal cortex at 13.75 mg/kg, ip qd for 28 days by autoradiography relative to control; format: functional, organism-based; parameters: dose 13.75 mg/kg; method in brief: as §2

**Q.** For `Clc1ccc2c(c1)N=C(N1CCNCC1)c1cccnc1O2`, which inhibition in vivo at 13.75 mg/kg [1] is on record?
**A.** Its inhibition in vivo at 13.75 mg/kg is 107%.

**Q.** And the inhibition [2]?
**A.** Its inhibition is 88%.

**Q.** What about the inhibition in vivo at 13.75 mg/kg [3] of the same compound?
**A.** Its inhibition in vivo at 13.75 mg/kg is 87%.

**Q.** What about the inhibition [4] of the same compound?
**A.** The inhibition was 103%.

**Q.** And the inhibition in vivo at 13.75 mg/kg [5]?
**A.** Its inhibition in vivo at 13.75 mg/kg is 152%.

**Q.** What about the inhibition in vivo at 13.75 mg/kg [6] of the same compound?
**A.** Its inhibition in vivo at 13.75 mg/kg is 95%.

**Q.** And the Ki [7]?
**A.** The Ki was 375 nM.

**Q.** What about the inhibition in vivo at 13.75 mg/kg [8] of the same compound?
**A.** Its inhibition in vivo at 13.75 mg/kg is 166%.

**Q.** And the inhibition in vivo at 13.75 mg/kg [9]?
**A.** The inhibition in vivo at 13.75 mg/kg was 105%.

**Q.** And the inhibition in vivo at 13.75 mg/kg [10]?
**A.** Its inhibition in vivo at 13.75 mg/kg is 92%.

**Q.** And the inhibition in vivo at 13.75 mg/kg [11]?
**A.** Its inhibition in vivo at 13.75 mg/kg is 131%.

**Q.** What about the inhibition in vivo at 13.75 mg/kg [12] of the same compound?
**A.** Its inhibition in vivo at 13.75 mg/kg is 96%.

**Q.** What about the inhibition in vivo at 13.75 mg/kg [13] of the same compound?
**A.** Its inhibition in vivo at 13.75 mg/kg is 98%.

**Q.** And the “log K” value [14]?
**A.** The value was 2.68.

**Q.** And the inhibition in vivo at 13.75 mg/kg [15]?
**A.** The inhibition in vivo at 13.75 mg/kg was 97%.

**Q.** And the inhibition in vivo at 13.75 mg/kg [16]?
**A.** Its inhibition in vivo at 13.75 mg/kg is 95%.

**Q.** And the inhibition [17]?
**A.** The inhibition was 141%.
